The results in this text go back to ChEMBL document CHEMBL4177603 (Bioorg Med Chem Lett, 2017).

A short description of series [1]: Solubility of the compound in aqueous buffer at pH 4.2. Format: physicochemical.
Series [2] deals with Sodium channel protein type 8 subunit alpha (Homo sapiens, UniProt Q9UQD0). The experiment in a line: Inhibition of human Nav1.6 expressed in HEK cells by patch clamp electrophysiology method. Format: cell-based.
Series [3] can be described thus: Primary phase half-life in dog at 0.3 mg/kg, iv via infusion for 0.5 hrs. The conditions noted are these: in vivo, read-out: alphat1/2 (converted). In kind it is ADME, organism-based, Canis lupus familiaris. The gist of the method: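 Dog IV pharmacokinetics, with half-life reported as two values: α (initial phase) and β (terminal phase) of the disposition profile.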

Series [4] can be described thus: Intrinsic clearance in dog liver microsomes. In kind it is ADME, Canis lupus familiaris, microsome. The conditions noted are these: read-out: CLH.
In series [5] the target is Substance-P receptor (Homo sapiens) (UniProt P25103). The experiment in a line: Agonist activity at human NK1 receptor expressed in U373MG cells assessed as increase in calcium flux at 10 uM by fluorimetric method relative to control. In kind it is functional, cell-based.
Series [6] concerns the target 5-hydroxytryptamine receptor 1A (Homo sapiens) (UniProt P08908). The experiment in a line: Agonist activity at human 5-HT1A receptor expressed in mouse BA/F3 cells assessed as increase in calcium flux at 10 uM by fluorimetric method relative to control. Format: functional, cell-based.
Series [7] concerns the target 5-hydroxytryptamine receptor 2B (Homo sapiens) (UniProt P41595). The experiment in a line: Agonist activity at human 5-HT2B receptor expressed in CHOK1 cells assessed as increase in IP1 accumulation at 10 uM measured after 30 mins by HTRF method relative to control. Format: functional, cell-based.
Series [8] has as its target Type-1 angiotensin II receptor (Homo sapiens) (UniProt P30556). The experiment in a line: Antagonist activity at recombinant human AT1 receptor expressed in HEK293 cells assessed as inhibition of angiotensin2-induced calcium flux at 10 uM by spectrophotometric method relative to control. Format: functional, cell-based.
Series [9] has as its target T1, Muscarinic acetylcholine receptor M1 (Homo sapiens) (UniProt P11229).
T1 sequence (whole entry): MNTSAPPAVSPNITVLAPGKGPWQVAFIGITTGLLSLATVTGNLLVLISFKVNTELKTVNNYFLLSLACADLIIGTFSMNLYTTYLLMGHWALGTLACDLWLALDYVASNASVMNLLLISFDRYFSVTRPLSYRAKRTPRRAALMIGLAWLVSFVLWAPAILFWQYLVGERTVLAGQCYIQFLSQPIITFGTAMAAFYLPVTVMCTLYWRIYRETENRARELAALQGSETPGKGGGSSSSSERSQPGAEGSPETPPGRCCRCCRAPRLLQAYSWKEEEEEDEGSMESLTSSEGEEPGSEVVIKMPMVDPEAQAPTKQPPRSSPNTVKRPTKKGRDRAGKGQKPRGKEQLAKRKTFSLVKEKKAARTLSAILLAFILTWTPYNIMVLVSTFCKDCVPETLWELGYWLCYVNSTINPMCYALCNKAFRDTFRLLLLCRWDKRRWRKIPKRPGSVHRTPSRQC
The experiment in a line: Antagonist activity at human M1 receptor expressed in CHOK1 cells assessed as inhibition of acetylcholine-induced calcium flux at 10 uM by fluorimetric method relative to control. Format: functional, cell-based.

Series [10] concerns the target T2, Voltage-gated inwardly rectifying potassium channel KCNH2 (Homo sapiens, UniProt Q12809). The experiment in a line: Inhibition of human ERG by PatchXpress electrophysiology method.
In series [11] the target is T2, Voltage-gated inwardly rectifying potassium channel KCNH2. The experiment in a line: Displacement of [3H]Dofetilide from recombinant human ERG after 60 mins by scintillation counting method.
Series [12] is described as follows: Protein binding in rat plasma assessed as fraction unbound at 2 uM. In kind it is ADME, cell-free.

T2 sequence (Q12809 whole entry): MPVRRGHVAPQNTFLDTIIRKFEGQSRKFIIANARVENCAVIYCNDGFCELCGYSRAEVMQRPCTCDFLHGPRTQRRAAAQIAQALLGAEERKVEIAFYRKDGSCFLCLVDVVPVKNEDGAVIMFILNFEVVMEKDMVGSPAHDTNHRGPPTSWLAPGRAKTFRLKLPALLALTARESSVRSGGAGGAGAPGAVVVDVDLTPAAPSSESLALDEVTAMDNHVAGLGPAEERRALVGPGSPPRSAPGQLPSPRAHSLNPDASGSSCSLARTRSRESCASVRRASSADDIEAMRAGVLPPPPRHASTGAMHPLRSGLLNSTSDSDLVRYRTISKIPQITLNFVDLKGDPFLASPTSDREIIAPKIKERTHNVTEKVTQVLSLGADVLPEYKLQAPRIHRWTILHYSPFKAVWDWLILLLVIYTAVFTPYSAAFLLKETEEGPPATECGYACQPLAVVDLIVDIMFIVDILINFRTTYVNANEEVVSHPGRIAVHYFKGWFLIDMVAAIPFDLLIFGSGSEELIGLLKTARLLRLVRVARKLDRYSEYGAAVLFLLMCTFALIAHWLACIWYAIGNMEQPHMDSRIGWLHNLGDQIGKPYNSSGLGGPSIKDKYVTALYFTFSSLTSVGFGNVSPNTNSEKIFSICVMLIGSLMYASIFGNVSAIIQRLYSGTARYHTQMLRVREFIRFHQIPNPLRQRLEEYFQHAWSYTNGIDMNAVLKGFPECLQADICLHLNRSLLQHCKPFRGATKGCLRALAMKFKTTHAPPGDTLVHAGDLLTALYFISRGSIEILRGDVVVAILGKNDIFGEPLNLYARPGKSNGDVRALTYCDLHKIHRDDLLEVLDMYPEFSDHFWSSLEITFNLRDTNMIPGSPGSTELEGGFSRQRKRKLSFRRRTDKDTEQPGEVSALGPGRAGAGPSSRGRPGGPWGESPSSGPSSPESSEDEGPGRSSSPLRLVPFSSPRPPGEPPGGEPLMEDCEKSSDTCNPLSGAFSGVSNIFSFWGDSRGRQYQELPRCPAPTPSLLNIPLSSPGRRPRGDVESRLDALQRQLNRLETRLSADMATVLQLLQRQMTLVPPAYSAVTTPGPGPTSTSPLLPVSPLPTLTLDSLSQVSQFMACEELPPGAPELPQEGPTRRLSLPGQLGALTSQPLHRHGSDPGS
Sequence of 5-hydroxytryptamine receptor 2B (Homo sapiens) (P41595 whole entry): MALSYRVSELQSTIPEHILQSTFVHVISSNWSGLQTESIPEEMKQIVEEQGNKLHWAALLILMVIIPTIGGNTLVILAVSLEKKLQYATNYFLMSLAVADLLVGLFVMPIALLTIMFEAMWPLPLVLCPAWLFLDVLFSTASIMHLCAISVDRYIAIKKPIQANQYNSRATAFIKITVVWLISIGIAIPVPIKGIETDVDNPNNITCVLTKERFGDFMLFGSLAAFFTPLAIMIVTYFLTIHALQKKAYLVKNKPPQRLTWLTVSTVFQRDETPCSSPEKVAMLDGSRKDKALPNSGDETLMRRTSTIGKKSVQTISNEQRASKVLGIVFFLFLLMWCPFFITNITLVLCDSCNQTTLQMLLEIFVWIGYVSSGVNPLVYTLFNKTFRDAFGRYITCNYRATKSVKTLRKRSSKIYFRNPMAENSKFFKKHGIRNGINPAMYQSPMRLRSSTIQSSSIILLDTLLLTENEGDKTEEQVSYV
Sequence of Type-1 angiotensin II receptor (Homo sapiens) (P30556 whole entry): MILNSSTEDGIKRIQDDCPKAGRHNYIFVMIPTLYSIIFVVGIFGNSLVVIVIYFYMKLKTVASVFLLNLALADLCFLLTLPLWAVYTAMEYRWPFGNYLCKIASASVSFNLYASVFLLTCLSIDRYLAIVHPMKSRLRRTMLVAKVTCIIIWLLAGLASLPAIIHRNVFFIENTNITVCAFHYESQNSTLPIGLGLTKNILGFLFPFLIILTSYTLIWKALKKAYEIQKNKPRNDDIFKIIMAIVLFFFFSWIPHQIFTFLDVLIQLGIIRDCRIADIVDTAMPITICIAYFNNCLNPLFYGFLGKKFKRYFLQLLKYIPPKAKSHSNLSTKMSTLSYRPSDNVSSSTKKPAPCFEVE
Sequence of Substance-P receptor (Homo sapiens) (P25103 whole entry): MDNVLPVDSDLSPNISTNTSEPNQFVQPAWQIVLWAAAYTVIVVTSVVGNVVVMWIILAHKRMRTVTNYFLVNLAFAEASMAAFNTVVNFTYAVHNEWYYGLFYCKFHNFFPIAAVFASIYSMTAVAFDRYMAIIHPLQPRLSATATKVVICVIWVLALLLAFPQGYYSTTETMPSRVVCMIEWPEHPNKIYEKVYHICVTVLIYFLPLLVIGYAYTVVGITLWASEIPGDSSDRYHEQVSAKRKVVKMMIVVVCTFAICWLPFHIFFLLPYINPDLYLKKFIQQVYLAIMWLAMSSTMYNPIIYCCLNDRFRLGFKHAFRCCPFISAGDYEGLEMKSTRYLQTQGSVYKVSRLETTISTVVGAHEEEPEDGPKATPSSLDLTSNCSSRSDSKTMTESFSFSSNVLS
Sequence of 5-hydroxytryptamine receptor 1A (Homo sapiens) (P08908 whole entry): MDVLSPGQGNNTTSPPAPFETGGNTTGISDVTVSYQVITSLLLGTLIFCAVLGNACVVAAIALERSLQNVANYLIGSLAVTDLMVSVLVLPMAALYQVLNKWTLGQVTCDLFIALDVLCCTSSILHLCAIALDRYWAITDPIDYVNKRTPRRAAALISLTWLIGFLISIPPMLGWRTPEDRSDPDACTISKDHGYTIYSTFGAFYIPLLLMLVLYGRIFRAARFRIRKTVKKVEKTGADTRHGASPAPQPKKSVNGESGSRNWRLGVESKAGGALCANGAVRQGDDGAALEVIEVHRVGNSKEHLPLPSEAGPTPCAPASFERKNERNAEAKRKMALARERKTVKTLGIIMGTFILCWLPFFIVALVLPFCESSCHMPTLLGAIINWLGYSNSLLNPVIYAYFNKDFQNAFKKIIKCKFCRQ
Sequence of Sodium channel protein type 8 subunit alpha (Q9UQD0 whole entry, the tested form may be a part): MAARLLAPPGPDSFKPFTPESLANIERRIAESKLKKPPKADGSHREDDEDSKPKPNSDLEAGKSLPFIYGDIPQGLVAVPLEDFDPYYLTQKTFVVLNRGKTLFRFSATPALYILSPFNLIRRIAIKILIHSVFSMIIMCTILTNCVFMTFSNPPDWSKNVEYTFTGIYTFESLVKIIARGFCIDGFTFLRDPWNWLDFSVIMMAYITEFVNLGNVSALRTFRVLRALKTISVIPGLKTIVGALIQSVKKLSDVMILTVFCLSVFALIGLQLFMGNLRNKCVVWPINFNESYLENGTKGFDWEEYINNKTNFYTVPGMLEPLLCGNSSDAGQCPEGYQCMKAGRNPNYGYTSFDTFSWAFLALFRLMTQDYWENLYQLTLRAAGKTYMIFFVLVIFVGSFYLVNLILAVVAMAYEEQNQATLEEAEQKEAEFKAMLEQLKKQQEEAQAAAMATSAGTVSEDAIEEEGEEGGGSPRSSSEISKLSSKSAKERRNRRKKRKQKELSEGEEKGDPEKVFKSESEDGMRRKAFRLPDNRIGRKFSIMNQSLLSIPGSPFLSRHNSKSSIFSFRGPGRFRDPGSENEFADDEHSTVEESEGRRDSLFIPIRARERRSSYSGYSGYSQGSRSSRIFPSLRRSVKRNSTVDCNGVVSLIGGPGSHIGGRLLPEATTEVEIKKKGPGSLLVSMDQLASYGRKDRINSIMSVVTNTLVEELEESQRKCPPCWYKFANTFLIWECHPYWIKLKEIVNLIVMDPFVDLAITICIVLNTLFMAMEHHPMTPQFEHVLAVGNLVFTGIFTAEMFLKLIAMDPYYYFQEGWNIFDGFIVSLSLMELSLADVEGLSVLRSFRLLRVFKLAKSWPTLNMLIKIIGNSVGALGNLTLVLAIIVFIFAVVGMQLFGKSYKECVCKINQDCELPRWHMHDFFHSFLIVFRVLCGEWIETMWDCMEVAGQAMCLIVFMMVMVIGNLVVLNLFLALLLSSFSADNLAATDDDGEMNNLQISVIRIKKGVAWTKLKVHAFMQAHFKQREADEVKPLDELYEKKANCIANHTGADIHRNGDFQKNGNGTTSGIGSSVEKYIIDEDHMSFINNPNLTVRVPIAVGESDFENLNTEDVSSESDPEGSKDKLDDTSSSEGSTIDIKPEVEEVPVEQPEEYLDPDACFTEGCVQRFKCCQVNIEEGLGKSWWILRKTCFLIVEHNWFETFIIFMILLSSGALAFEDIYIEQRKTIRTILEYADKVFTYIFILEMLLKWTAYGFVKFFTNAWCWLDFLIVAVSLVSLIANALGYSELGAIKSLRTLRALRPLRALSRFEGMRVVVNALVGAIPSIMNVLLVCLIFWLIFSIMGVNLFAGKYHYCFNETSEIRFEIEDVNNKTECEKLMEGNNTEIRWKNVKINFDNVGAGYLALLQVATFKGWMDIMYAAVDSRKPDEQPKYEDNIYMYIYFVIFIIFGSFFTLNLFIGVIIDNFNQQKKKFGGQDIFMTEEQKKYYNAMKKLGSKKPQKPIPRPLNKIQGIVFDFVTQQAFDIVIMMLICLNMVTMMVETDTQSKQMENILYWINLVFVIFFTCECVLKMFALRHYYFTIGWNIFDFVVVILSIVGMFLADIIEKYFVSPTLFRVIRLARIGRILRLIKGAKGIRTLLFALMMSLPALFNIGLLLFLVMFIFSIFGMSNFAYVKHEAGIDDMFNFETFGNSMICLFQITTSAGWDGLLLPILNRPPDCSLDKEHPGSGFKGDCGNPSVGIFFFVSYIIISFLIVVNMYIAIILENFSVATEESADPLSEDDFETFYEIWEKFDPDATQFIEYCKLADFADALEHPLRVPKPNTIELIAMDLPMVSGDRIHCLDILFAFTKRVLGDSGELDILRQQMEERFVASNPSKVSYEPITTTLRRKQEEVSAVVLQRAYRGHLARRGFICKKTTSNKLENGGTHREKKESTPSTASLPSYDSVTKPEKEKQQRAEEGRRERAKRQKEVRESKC

In [1], `N#Cc1cc(S(=O)(=O)Nc2ncns2)ccc1Oc1ccc(-c2cccc(C(F)(F)F)c2)cc1-c1ccnc(CNCCC2CCNCC2)c1` showed a solubility above 1170 µg/mL. Besides, the values for the IC50 in series [2] and in series [10] were 0.00546 to 0.0058 µM and above 25.2 µM, respectively. In addition, the half-life in series [3] was 3.42 min. Further, the microsomal CLint in series [4] was below 18.1 µL/min/mg. The results for the Activity in [5], in series [6] and in series [7] were 0%, -34% and 1%, respectively. Moreover, the inhibition in series [8] is -2%; in series [9] it was 7%. Moreover, the inhibition constant Ki in series [11] came out at 1.09 µM. In addition, the fraction unbound at 2 µM in [12] stood at 0.002.
